Compound activity (PubChem BioAssay)
PAFAH2 FP inh: PAFAH2 enzyme inhibitors, primary screen, biochemical, fluorescence polarization, human; Platelet-activating factor acetylhydrolase 2, cytoplasmic (Homo sapiens), Q99487; recombinant PAFAH2, FP-rhodamine activity probe; inhibition, % at 3.39 µM; hit rate 0.99% among 340,000;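 active means inhibition above the mean over all tested compounds plus 3 SD, cut at about 30% in these data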;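 further: inhibitors block probe labeling of enzyme so polarization drops; 0% = enzyme with DMSO and 100% = wells lacking PAFAH2 protein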
PAFAH1B2 FP inh: PAFAH1B2 enzyme inhibitors, primary screen, biochemical, fluorescence polarization, human | Platelet-activating factor acetylhydrolase IB subunit alpha2 (Homo sapiens), P68402 | recombinant PAFAH1B2, FP-rhodamine activity probe | inhibition, % at 3.39 µM | hit rate 1.2% among 340,000 | AID 492953, 2010;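 active means inhibition above the mean of all tested compounds plus 3 SD, cut at about 24% in these data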;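 further: 0% = enzyme with DMSO and 100% = wells lacking PAFAH1B2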
Target sequence (P68402 whole entry, looked up): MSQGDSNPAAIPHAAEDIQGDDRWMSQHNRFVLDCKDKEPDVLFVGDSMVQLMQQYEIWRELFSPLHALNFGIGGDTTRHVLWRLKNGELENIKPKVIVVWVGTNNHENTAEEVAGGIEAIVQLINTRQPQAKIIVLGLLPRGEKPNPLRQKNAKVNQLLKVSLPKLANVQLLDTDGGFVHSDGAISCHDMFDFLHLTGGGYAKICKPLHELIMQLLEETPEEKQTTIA
pPAFAH FP inh: pPAFAH enzyme inhibitors, primary screen, biochemical, fluorescence polarization, human; Platelet-activating factor acetylhydrolase (Homo sapiens), Q13093; recombinant pPAFAH, FP-rhodamine probe fluorescence polarization; inhibition, % at 3.39 µM; hit rate 1.5% among 330,000;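 active means inhibition above the mean inhibition across the screen plus 3 SD, cut at about 25% in these data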;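 further: inhibitors block binding of the rhodamine activity-based probe so polarization drops; 0% = enzyme with DMSO and 100% = wells lacking pPAFAH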
ASAP1 inh: inhibitors of human ASAP1 ArfGAP activity, primary screen, biochemical, fluorescence polarization; ASAP1-stimulated ARF1 GTP hydrolysis, GDP FP detection; hit rate 0.19% among 360,000; AID 624377, 2012; Arf-GAP with SH3 domain, ANK repeat and PH domain-containing protein 1 (Homo sapiens), …; inhibition, % at 16.5 µM; in the data active means inhibition above about 25%;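 further: 0% = vehicle with enzyme and substrate and 100% = no enzyme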
PAFAH1B3 FP inh: PAFAH1B3 enzyme inhibitors, primary screen, biochemical, fluorescence polarization, human; Platelet-activating factor acetylhydrolase IB subunit alpha1 (Homo sapiens), Q15102; recombinant PAFAH1B3, FP-rhodamine probe; inhibition, % at 3.39 µM; hit rate 0.28% among 340,000; AID 492972, 2010;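 active means inhibition above the screen-wide average of all tested compounds plus 3 SD, cut at about 25% in these data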;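 further: 0% = enzyme with DMSO only and 100% = wells lacking PAFAH1B3 protein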
Target sequence (Q15102 whole entry, looked up): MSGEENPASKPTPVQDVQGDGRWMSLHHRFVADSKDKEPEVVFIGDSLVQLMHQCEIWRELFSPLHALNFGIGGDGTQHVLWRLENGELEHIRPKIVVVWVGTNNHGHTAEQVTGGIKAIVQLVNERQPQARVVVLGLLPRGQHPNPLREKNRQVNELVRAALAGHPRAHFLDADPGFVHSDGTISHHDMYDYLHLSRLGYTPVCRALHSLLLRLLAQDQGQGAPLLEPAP
ARFGAP1 inh: inhibitors of rat ARFGAP1 GAP activity, primary screen, biochemical, fluorescence polarization, GDP tracer | ADP-ribosylation factor GTPase-activating protein 1 (Rattus norvegicus), Q62848 | Arfgap1-stimulated ARF1 GTP hydrolysis, GDP FP detection | inhibition, % at 16.5 µM | hit rate 0.26% among 360,000 | AID 651572, 2012;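 active means inhibition above a per-plate limit, mean inhibition of low control wells plus 3 SD, cut at about 25% in these data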;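 further: 0% = DMSO wells with enzyme and 100% = wells lacking Arfgap1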
Target sequence (Q62848 1-136 limits assumed): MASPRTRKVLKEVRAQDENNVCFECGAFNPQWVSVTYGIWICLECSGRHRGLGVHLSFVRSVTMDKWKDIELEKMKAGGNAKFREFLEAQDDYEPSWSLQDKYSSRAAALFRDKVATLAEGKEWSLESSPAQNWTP
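System: truncated rat Arfgap1 GAP domain / Medium: HEPES-based buffer, pH 7.5 / Also added: N-terminally truncated human ARF1-GTP substrate / Incubation: enzyme reaction 120 min at 25 °C after 20 min preincubation / Measured by: FP of antibody-bound GDP Alexa 633 tracer, ex 620/em 688 nm / Replicates: singlicate, each compound tested once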
PAFAH2 FP conf: PAFAH2 enzyme inhibitors, confirmation, biochemical, fluorescence polarization, human; AID 493030, 2011; hit rate 65% among 2,300; shares compounds with PAFAH2 FP inh; inhibition, % at 3.39 µM; recombinant PAFAH2, FP-rhodamine activity probe;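 active means mean inhibition over three repeats above a set limit taken from the earlier primary screen, cut at about 30% in these data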;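 further: inhibitor blocks binding of rhodamine activity probe so polarization falls; 0% = enzyme with DMSO and 100% = wells lacking PAFAH2 protein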
* hit, by the source's call. Sampled rows, rich in hits. Any-hit rate of the full collection: about 2.7%.

COc1ccc(C(=O)O/N=C(\N)Cc2cccs2)cc1OC was read as PAFAH2 FP inh 79*, PAFAH1B2 FP inh 2, pPAFAH FP inh 13, ASAP1 inh -1, PAFAH1B3 FP inh 6, ARFGAP1 inh -8 and PAFAH2 FP conf 76*.
Screening COc1ccc(/C=C/c2nc3sc4c(c3c(=O)o2)CCC4)cc1 returned PAFAH2 FP inh 29, PAFAH1B2 FP inh 6, pPAFAH FP inh 1, ASAP1 inh 8, PAFAH1B3 FP inh 2 and ARFGAP1 inh 10.
Screening O=C1c2ccccc2C(c2nnnn2Cc2ccccc2)N1Cc1ccco1 (stereo not drawn) returned ASAP1 inh 1 and ARFGAP1 inh 0.
CCOC(=O)N1CCN(S(=O)(=O)c2ccc(OC)c(Cl)c2Cl)CC1 was read as PAFAH2 FP inh 9, PAFAH1B2 FP inh 11, pPAFAH FP inh 3, ASAP1 inh 2, PAFAH1B3 FP inh 6 and ARFGAP1 inh -5.
Screening CC(O)(CS(=O)(=O)Cc1ccccc1Cl)C(=O)Nc1cccc(C(F)(F)F)c1 (stereo not drawn) returned PAFAH2 FP inh -8, PAFAH1B2 FP inh 2, pPAFAH FP inh 2, ASAP1 inh 0, PAFAH1B3 FP inh 5 and ARFGAP1 inh 3.
Screening COc1ccccc1/C=C/C(=O)OCC(=O)Nc1ccc(Cl)cn1 returned PAFAH2 FP inh 83*, PAFAH1B2 FP inh 3, pPAFAH FP inh 24, ASAP1 inh 6, PAFAH1B3 FP inh 4, ARFGAP1 inh 13 and PAFAH2 FP conf 79*.
`COc1ccc(/C=C/C(=O)OCC(=O)N2CCCCCC2)c(OC)c1` gave PAFAH2 FP inh 44*, PAFAH1B2 FP inh 1, pPAFAH FP inh -1, ASAP1 inh 3, PAFAH1B3 FP inh -11, ARFGAP1 inh 3 and PAFAH2 FP conf 36*.
For O=C(O)c1ccsc1Cc1cccs1 the results were ASAP1 inh 8 and ARFGAP1 inh 3.
Screening COc1ccc(CCNC(=O)COC(=O)c2ccc(C)s2)cc1 returned PAFAH2 FP inh 56*, PAFAH1B2 FP inh 7, pPAFAH FP inh 13, ASAP1 inh -5, PAFAH1B3 FP inh 4, ARFGAP1 inh 1 and PAFAH2 FP conf 47*.
`O=C1c2ccccc2-n2c1nc1ccccc1c2=O` gave PAFAH2 FP inh 32*, PAFAH1B2 FP inh 6, pPAFAH FP inh 6, ASAP1 inh 6, PAFAH1B3 FP inh 0, ARFGAP1 inh 6 and PAFAH2 FP conf 20.
Screening COc1ccccc1Nc1nc(-c2sc(NC(=O)C(C)(C)C)nc2C)cs1 returned PAFAH2 FP inh -4, PAFAH1B2 FP inh 4, pPAFAH FP inh 12, ASAP1 inh -14, PAFAH1B3 FP inh 4 and ARFGAP1 inh 14.
`CC(NC(=O)COC(=O)c1ccccc1SCC(=O)N1CCCC1)c1ccccc1` (stereo not drawn) gave PAFAH2 FP inh 51*, PAFAH1B2 FP inh 2, pPAFAH FP inh 6, ASAP1 inh -1, PAFAH1B3 FP inh 1, ARFGAP1 inh -8 and PAFAH2 FP conf 42*.
For O=C(NC1CCCC1)C(c1ccc(F)cc1)N1CCC(O)(c2ccc(Cl)cc2)CC1 (stereo not drawn) the results were ASAP1 inh -8 and ARFGAP1 inh 7.
`CCN1CCN(Cc2c(O)ccc3c2O/C(=C\c2ccc(C)cc2)C3=O)CC1` gave PAFAH2 FP inh 33*, PAFAH1B2 FP inh -1, pPAFAH FP inh 4, ASAP1 inh -5, PAFAH1B3 FP inh 1, ARFGAP1 inh 10 and PAFAH2 FP conf 25.
Cc1ccc(C(=O)NCC(=O)OCC(=O)NC2CCCC(C)C2C)s1 (stereo not drawn) was read as PAFAH2 FP inh 48*, PAFAH1B2 FP inh 4, pPAFAH FP inh 2, ASAP1 inh 12, PAFAH1B3 FP inh -6, ARFGAP1 inh 2 and PAFAH2 FP conf 31*.
CCCn1c(N)c(C(=O)CSc2nnc(-c3cccs3)n2C2CC2)c(=O)[nH]c1=O was read as PAFAH2 FP inh 1, PAFAH1B2 FP inh 6, pPAFAH FP inh 3, ASAP1 inh 19, PAFAH1B3 FP inh 10 and ARFGAP1 inh 0.
Screening COc1ccc(C(=O)OCC(=O)N2CCc3ccccc32)cc1S(=O)(=O)N1CCOCC1 returned PAFAH2 FP inh 68*, PAFAH1B2 FP inh 4, pPAFAH FP inh -2, ASAP1 inh 5, PAFAH1B3 FP inh 3, ARFGAP1 inh 17 and PAFAH2 FP conf 69*.
Screening CSCCC(NS(=O)(=O)c1ccc(Cl)cc1)C(=O)O (stereo not drawn) returned PAFAH2 FP inh 35*, PAFAH1B2 FP inh 4, pPAFAH FP inh -2, ASAP1 inh -2, PAFAH1B3 FP inh -1, ARFGAP1 inh 5 and PAFAH2 FP conf 29.
For COc1ccc(N2CCN(c3ncnc4scc(-c5ccc(C)cc5)c34)CC2)cc1 the results were PAFAH2 FP inh -6, PAFAH1B2 FP inh 3, pPAFAH FP inh 4, ASAP1 inh -4, PAFAH1B3 FP inh 7 and ARFGAP1 inh -7.
For COc1ccc(NC(=O)C(=O)NCCC2CCCCN2S(=O)(=O)c2cccs2)cc1 (stereo not drawn) the results were PAFAH2 FP inh 12, PAFAH1B2 FP inh 7, pPAFAH FP inh -2, ASAP1 inh -2, PAFAH1B3 FP inh 0 and ARFGAP1 inh -3.
`Nc1ccc(C(=O)OCc2nc3ccccc3s2)cc1` gave PAFAH2 FP inh 60*, PAFAH1B2 FP inh -1, pPAFAH FP inh 1, ASAP1 inh 3, PAFAH1B3 FP inh 6, ARFGAP1 inh 4 and PAFAH2 FP conf 48*.
CN1CCCCC(NC(=O)c2ccc(F)c(F)c2)C1=O (stereo not drawn) was read as ASAP1 inh 11 and ARFGAP1 inh 5.
`COC(=O)Cc1nnn2c1CC(OC)c1ccccc1-2` (stereo not drawn) gave ASAP1 inh -7 and ARFGAP1 inh 12.
For COc1ccc(C(=O)OCC(=O)Nc2ccc3c(c2)OCCO3)c(OC)c1 the results were PAFAH2 FP inh 55*, PAFAH1B2 FP inh 4, pPAFAH FP inh 1, ASAP1 inh 6, PAFAH1B3 FP inh 3, ARFGAP1 inh 0 and PAFAH2 FP conf 50*.
Screening O=C(c1cc(F)c(F)c(F)c1F)N1CCN(C(=O)C2CCCO2)CC1 (stereo not drawn) returned PAFAH2 FP inh -8, PAFAH1B2 FP inh 4, pPAFAH FP inh 2, ASAP1 inh -3, PAFAH1B3 FP inh 13 and ARFGAP1 inh 7.
Screening COC(=O)C1=C(C)N(C)C(=NCc2cccc(C(F)(F)F)c2)NC1c1cccc(Cl)c1 (stereo not drawn) returned ASAP1 inh -14 and ARFGAP1 inh -5.
